Data: ChEMBL document CHEMBL5252676, “Dimeric polyphenols to pave the way for new antimalarial drugs” (RSC Med Chem, 2023)
≈ marks a conversion by molar mass, not a printed value. Calls of active or inactive are those of the source. The rule behind the calls is not given here.

Experiments:
[1] = Hemolytic activity in RBC (unknown origin) assessed as hemolysis at 100 ug/ml incubated for 1 hrs by absorbance based microplate reader analysis relative to control; type: toxicity, cell-based, Erythrocyte; conditions: red blood cells, at 100 µg/mL, read-out: Activity
In short: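 Human A⁺/O⁺ RBC, 10% v/v in PBS, exposed to compound at 100 μg mL⁻¹ final (DMSO < 1%), in duplicate, stirred 1 h at RT. Centrifuged, supernatant OD₅₅₀ read. % lysis = (sample − PBS)/(1% Triton X-100 − PBS) × 100.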

Plasmodium falciparum [2] = assay: Antiplasmodial activity against chloroquine-sensitive Plasmodium falciparum 3D7 assessed as intraerythrocytic growth inhibition; type: functional, organism-based
In short: (§1)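 Asexual intraerythrocytic P. falciparum cultured at 37 °C in RPMI with glucose, hypoxanthine, gentamycin and 10% pooled human A+/O+ serum. DMSO stocks of 5–10 mg mL⁻¹ diluted in RPMI, final DMSO at most 1%. Eight two-fold dilutions tested in three consecutive assays. Growth read as Plasmodium lactate dehydrogenase activity at 650 nm against parasitized RBC (100%) and free RBC (0%). IC50 in triplicate; artemisinin and quinine as controls.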

Plasmodium falciparum [3] = assay: Antiplasmodial activity against chloroquine-resistant Plasmodium falciparum FcB1 assessed as intraerythrocytic growth inhibition; type: functional, organism-based; in short: as §1
[4] = Selectivity index, ratio of IC50 for cytotoxicity against HUVEC cells to IC50 for antiplasmodial activity against chloroquine-sensitive Plasmodium falciparum 3D7; type: toxicity, cell-based; conditions: human, read-out: Ratio IC50
[5] = Cytotoxicity against HUVEC cells assessed as inhibition of cell growth incubated for 48 hrs by fluorescence based assay; type: toxicity; conditions: human
In short: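 HUVEC in EGM-2, at most 10 passages, seeded at 2.5 × 10⁴ cells/well and grown 24 h at 37 °C. Six 2-fold concentrations in triplicate (DMSO max 0.5%) for 48 h. PrestoBlue for 2–3 h, fluorescence 560–590 nm, growth compared with untreated cells. n = 3 separate tests.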

Plasmodium falciparum [6] = assay: Antiplasmodial activity against multidrug-resistant Plasmodium falciparum W2 assessed as intraerythrocytic growth inhibition; type: functional, organism-based; in short: as §1
[7] = Aqueous solubility of compound assessed as Cmax incubated for 3 days by UV spectrophotometer based shake-flask method; type: physicochemical; conditions: water (aqueous); time 3 day; read-out: Cmax
In short: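 Shake-flask: excess solid stirred overnight in MilliQ water at RT (~25 °C), filtered 0.45 μm, diluted, absorbance read at the λmax from a UV scan. Quantified against a 3-point calibration curve (R² > 0.95). Fresh saturated solutions were made on 3 consecutive days.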

[8] = Toxicity in zebrafish embryos assessed as reduction in brain size at 10 to 100 ug/ml measured for 3 days; type: tissue-based, Danio rerio; conditions: in vivo, 72 h, dose 10-100 µg/ml, time 3 day
[9] = Toxicity in zebrafish embryos assessed as modified heart rate at 10 to 100 ug/ml measured for 3 days; parameters: species or system Danio rerio; conditions: in vivo, 72 h, dose 10-100 µg/ml, time 3 day
[10] = Toxicity in zebrafish embryo assessed as survival at 10 to 100 ug/ml measured 24 hrs post fertilization relative to control; parameters: species or system Danio rerio; conditions: in vivo, at 10 to 100 µg/mL, dose 10-100 µg/ml, read-out: Activity
In short: (§2)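 Zebrafish embryos were synchronized 24 h after collection and kept at 28 °C with chorion intact, 20 per condition in duplicate. They were exposed to 100, 50, 25 or 10 μg mL⁻¹ from 100 mg mL⁻¹ DMSO stocks (final DMSO under 0.1%), with medium renewed daily for 3 days. Aspect, hatching and mortality were followed to 96 hpf against 30 control embryos in water with 0.1% DMSO.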

[11] = Toxicity in zebrafish embryo assessed as developmental defects at 10 to 100 ug/ml measured 24 hrs post fertilization; parameters: species or system Danio rerio; conditions: in vivo, dose 10-100 µg/ml
[12] = Toxicity in zebrafish embryos assessed as egg hatching at 10 to 100 ug/ml measured for 72 hrs relative to control; type: tissue-based, Danio rerio; conditions: in vivo, at 10 to 100 µg/mL, dose 10-100 µg/ml
[13] = Toxicity in zebrafish embryos assessed as brain misshape at 10 to 100 ug/ml measured for 3 days; type: tissue-based, Danio rerio; conditions: in vivo, 72 h, dose 10-100 µg/ml, time 3 day
[14] = Toxicity in zebrafish embryos assessed as survival at highest concentration measured for 3 days relative to control; parameters: species or system Danio rerio; conditions: in vivo, time 3 day, read-out: Activity; in short: as §2
[15] = Toxicity in zebrafish embryos assessed as reduction in egg hatching at 10 to 100 ug/ml measured 5 days post fertilization; parameters: species or system Danio rerio; conditions: in vivo, 120 h, dose 10-100 µg/ml, time 5 day
[16] = Toxicity in zebrafish embryos assessed as reduction in egg hatching measured for 72 hrs; parameters: species or system Danio rerio; conditions: in vivo, dose 10-100 µg/ml
Plasmodium berghei [17] = assay: Antiplasmodial activity against Plasmodium berghei NK173 infected in Swiss CD-1 mouse model of malaria assessed as reduction in parasitaemia at 25 mg/kg, po measured after 7 days by giemsa staining based microscopic analysis; type: functional, organism-based; conditions: time 7.0 day
In short: (§3)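 Peters' 4-day suppressive test: female Swiss CD1 mice (10 weeks, 25 ± 2 g), six per group, infected i.p. with P. berghei NK173-parasitized RBC at D1. Dosing 2–3 h post-infection, then daily for 3 days, in 7% Tween 80/3% EtOH in saline. Giemsa thin tail-blood smears (≥500 erythrocytes) at D4 (2 h post-dose) and D7. Inhibition is taken versus vehicle controls.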

Plasmodium berghei [18] = assay: Antiplasmodial activity against Plasmodium berghei NK173 infected in Swiss CD-1 mouse model of malaria assessed as reduction in parasitaemia at 4 mg/kg, ip measured after 7 days by giemsa staining based microscopic analysis; type: functional, organism-based; conditions: time 7.0 day; in short: as §3
[19] = Toxicity in mouse at 200 mg/kg, po administered 2 hrs once for 6 hrs and measured for 24 hrs; type: organism-based; conditions: in vivo
In short: (§4)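 Two mice per route (i.p. or p.o.) received 4 increasing doses over 6 h (every 2 h) in Tween 80/EtOH/saline (7/3/90), then were followed for 24 h for health or behavioural problems. Maximal dose is set as 50% of the cumulative dose giving toxicity.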

Plasmodium berghei [20] = assay: Antiplasmodial activity against Plasmodium berghei NK173 infected in Swiss CD-1 mouse model of malaria assessed as reduction in parasitaemia at 50 mg/kg, ip measured after 4 days by giemsa staining based microscopic analysis relative to control; type: functional; parameters: scale not given: the % may be the effect or the level left; conditions: time 4 day; in short: as §3
Plasmodium berghei [21] = assay: Antiplasmodial activity against Plasmodium berghei NK173 infected in Swiss CD-1 mouse model of malaria assessed as reduction in parasitaemia at 50 mg/kg, po measured after 4 days by giemsa staining based microscopic analysis relative to control; type: functional; parameters: scale not given: the % may be the effect or the level left; conditions: time 4 day; in short: as §3
[22] = Toxicity in mouse at 150 mg/kg, ip administered 2 hrs once for 6 hrs and measured for 24 hrs; type: organism-based; conditions: in vivo; in short: as §4

Compound	hemolysis at 1 h, 100 ug/ml [1] [%]	IC50 (Plasmodium falciparum [2]) [µM]	IC50 (Plasmodium falciparum [3]) [µM]	selectivity ratio [4]	IC50 at 48 h [5] [µM]	IC50 (Plasmodium falciparum [6]) [µM]	solubility thermodynamic at 72 h [7] [µM]	other results
C[C@@H]1CC[C@H]2[C@@H](C)C(=O)O[C@@H]3O[C@@]4(C)CC[C@@H]1[C@]32OO4 [ARTEMISININ]	< 1	0.013	17					
O=C(OCCCOC(=O)c1cc(O)c(OCCOCc2ccccc2)c(O)c1)c1cc(O)c(OCCOCc2ccccc2)c(O)c1	< 1	3.2		5	15			
O=C(Nc1cccc(OC(=O)c2cc(O)c(O)c(O)c2)c1)c1cc(O)c(O)c(O)c1	< 1	2.1	3.7	6	54	3.4	300 (≈ 124 µg/mL)	
O=C(OCCCOC(=O)c1cc(O)c(O)c(O)c1)c1ccc(O)c(O)c1	< 1	5.5	4.9	41	84	7.6	280 (≈ 102 µg/mL)	
O=C(OCCCOC(=O)c1cc(O)c(OCCO)c(O)c1)c1cc(O)c(O)c(O)c1	< 1	20	4.3	> 14	> 118	7.6		
O=C(OCCCOC(=O)c1cc(O)c(O)c(O)c1)c1ccccc1	< 1	27	11	3	78	13	600 (≈ 199 µg/mL)	
O=C(OCCCOC(=O)c1cc(O)c(OCc2ccc3ccccc3c2)c(O)c1)c1cc(O)c(OCc2ccccc2)c(O)c1	< 1	0.9	0.9	5	6.9	0.4		
O=C(OCCOC(=O)c1cc(O)c(O)c(O)c1)c1cc(O)c(O)c(O)c1	< 1	3.7	3.7	19	69	6.7	430 (≈ 157 µg/mL)	Activity [8]: Non-Toxic; Activity [9]: Non-Toxic; survival at 24 h [10]: > 95%; Activity [11]: Non-Toxic; Activity [12]: 100%; Activity [13]: Non-Toxic; survival at 72 h [14]: > 90%
COCOc1cc(C(=O)OCCCOC(=O)c2cc(OCOC)c(OCc3ccc4ccccc4c3)c(OCOC)c2)cc(OCOC)c1OCc1ccccc1	< 1	21						
O=C(OCCCOC(=O)c1ccccc1)c1ccccc1	< 1	> 352					7 (≈ 1.99 µg/mL)	
O=C(OCCCCOC(=O)c1cc(O)c(O)c(O)c1)c1cc(O)c(O)c(O)c1	< 1	3.7	5.7	> 35	> 127	5	150 (≈ 59.1 µg/mL)	Activity [8]: Non-Toxic; Activity [9]: Non-Toxic; survival at 24 h [10]: > 95%; Activity [11]: Non-Toxic; Activity [12]: 100%; Activity [13]: Non-Toxic; survival at 72 h [14]: > 90%
O=C(OCCCOC(=O)c1cc(O)c(OCc2ccc3ccccc3c2)c(O)c1)c1cc(O)c(OCc2ccc3ccccc3c2)c(O)c1	< 1	4	1.1	2.4	9.7	1.8		
O=C(OCCCOC(=O)c1cc(O)c(O)c(O)c1)c1cc(O)cc(O)c1	< 1	4.6	3.8	> 21		3.6	1200 (≈ 437 µg/mL)	
C=C[C@H]1CN2CC[C@H]1C[C@H]2[C@H](O)c1ccnc2ccc(OC)cc12 [QUININE]	< 1	0.6						
COCOc1cc(C(=O)OCCCOC(=O)c2cc(OCOC)c(OCc3ccccc3)c(OCOC)c2)cc(OCOC)c1OCc1ccccc1	< 1	4.5					3 (≈ 2.21 µg/mL)	
O=C(OCCCOC(=O)c1ccc(O)c(O)c1)c1ccc(O)c(O)c1	< 1	9		> 42	> 144		33 (≈ 11.5 µg/mL)	
O=C(NCCCOC(=O)c1cc(O)c(O)c(O)c1)c1cc(O)c(O)c(O)c1	< 1	6.3	4.7	11	59	6.8	2100 (≈ 797 µg/mL)	Activity [8]: Non-Toxic; Activity [9]: Non-Toxic; Activity [15]: Toxic; survival at 24 h [10]: > 95%; Activity [11]: Non-Toxic; Activity [13]: Non-Toxic; Activity [16]: Dose-Dependent Effect; survival at 72 h [14]: > 90%
O=C(Nc1ccc(OC(=O)c2cc(O)c(O)c(O)c2)cc1)c1cc(O)c(O)c(O)c1	< 1	3.9	3.1	> 13	> 121	2.9	66 (≈ 27.3 µg/mL)	
CCN(CC)CCCC(C)Nc1ccnc2cc(Cl)ccc12 (stereo not drawn) [CHLOROQUINE]	< 1							Activity (Plasmodium berghei [17]): inactive; Activity (Plasmodium berghei [18]): inactive
O=C(OCCCOC(=O)c1cc(O)c(O)c(O)c1)c1cc(O)c(O)c(O)c1	< 1	5.8	3.2	> 23	> 132	4.1	2700 (≈ 1030 µg/mL)	Activity [8]: Non-Toxic; Activity [9]: Non-Toxic; Activity [19]: Non-Toxic; survival at 24 h [10]: > 95%; Activity [11]: Non-Toxic; Activity [12]: 100%; Activity [13]: Non-Toxic; Activity (Plasmodium berghei [20]): 26%; Activity (Plasmodium berghei [21]): 5%; survival at 72 h [14]: > 90%; Activity [22]: Non-Toxic
